Test results published in ChEMBL document CHEMBL4627404, “Design, Synthesis, and Activity Study of Water-Soluble, Rapid-Release Propofol Prodrugs” (J Med Chem, 2020).
Calls of active or inactive are those of the source. No cut-off for these calls is given here.

Legend:
[1] = Stability in water at 10 mg/ml incubated for 4 hrs by HPLC analysis; assay type: physicochemical; details: buffer
Method in brief: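 Aqueous solutions (10 mg/ml) held at 30 °C for 4 h before the plasma hydrolysis studies, n=3.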

[2] = test system: Mus musculus; assay: Anesthetic activity in iv dosed drug naive Kunming mouse assessed as loss of righting reflex; assay type: functional
Method in brief: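 Male KM mice (20-30 g), at least 20 drug-naïve animals per drug, given a tail-vein bolus over ~10 s. Anaesthesia scored as loss of righting reflex. ED50 found by the up-and-down method and analysed by Dixon–Mood to give the median effective dose with 95% CI.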

[3] = Toxicity in iv dosed drug naive Kunming mouse; assay type: organism-based; details: in vivo
Method in brief: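 Male KM mice (20-30 g), at least 20 drug-naïve animals per drug, given a tail-vein bolus over ~10 s. LD50 found by the up-and-down method.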

[4] = Drug metabolism in Kunming mouse plasma assessed as propofol release at 100 ug/ml incubated up to 120 mins by HPLC analysis relative to control; assay type: ADME, cell-free; details: 2 h
[5] = Therapeutic index, ratio of LD50 for toxicity in iv dosed drug naive Kunming mouse to ED50 for anesthetic activity in iv dosed drug naive Kunming mouse assessed as loss of righting reflex; assay type: organism-based; details: in vivo, read-out: Ratio LD50/ED50
Method in brief: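 TI = LD50/ED50. Both values come from tail-vein bolus (~10 s) dosing of male KM mice (20-30 g, at least 20 drug-naïve per drug) by the up-and-down method. The ED50 end point is loss of righting reflex.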

[6] = test system: Mus musculus; assay: Anesthetic activity in iv dosed drug naive Kunming mouse assessed as time from end of injection to appearance of loss of righting reflex dosed at 2 times anesthetic ED50; assay type: functional
Method in brief: (§1)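 Ten drug-naïve male KM mice (20-30 g) per drug received 2×ED50 by tail-vein injection. Onset is timed from end of injection to appearance of LORR. Duration is timed from LORR appearance to its recovery. Survival is recorded over the 10 mice.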

[7] = Solubility in water measured per 100 ml; assay type: physicochemical; details: buffer
[8] = Drug metabolism in iv dosed drug naive Kunming mouse assessed dose of propofol released from prodrugs dosed at 2 times anesthetic ED50; assay type: ADME, organism-based; details: in vivo
Method in brief: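 Propofol delivered at 2×ED50 is calculated as (MW propofol/MW prodrug)×(2×ED50) mg/kg from the tail-vein ED50 in KM mice.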

[9] = Toxicity in iv dosed drug naive Kunming mouse assessed as mouse survival dosed at 2 times anesthetic ED50; assay type: organism-based; details: in vivo; method in brief: as §1
[10] = Stability in Kunming mouse plasma assessed as drug decomposition at 100 ug/ml incubated up to 120 mins by HPLC analysis; assay type: ADME, cell-free; details: 2 h
Method in brief: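 Mouse blood was heparinised at sampling and centrifuged at 3500×g for 5 min at 4 °C to obtain plasma. A 10 mg/ml aqueous stock was diluted 1:100 into plasma, giving a final 100 μg/ml, and shaken at 37 °C for 2 h. The read-out was the percentage of propofol released, given as mean ± SD. Water stability (30 °C, 4 h, n=3) was checked beforehand.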

[11] = Stability in Kunming mouse plasma assessed as drug decomposition at 100 ug/ml incubated for 2 hrs by HPLC analysis; assay type: ADME, cell-free
[12] = Solubility in water; assay type: physicochemical

Row | Structure (SMILES) | Stability [1] | ED50 [2] | LD50 [3] [mg/kg] | Drug metabolism [4] | selectivity ratio [5] | Time [6] [s] | solubility [7] | Drug metabolism [8] [mg/kg] | survival [9] [%] | Stability [10] | Stability [11] | solubility [12] [mg/mL]
1 | CC(C)c1cccc(C(C)C)c1OC(=O)OCCC(=O)[O-].[Na+] | Stable | inactive |  |  |  |  |  |  |  |  |  | 
2 | CC(C)c1cccc(C(C)C)c1OC(=O)COC(=O)CN1CCOCC1.Cl |  | 28.1 mg/kg | 132 | Metabolite_Detected | 4.7 | 3.1 | 76.33 g | 25.1 | 100 |  |  | 
3 | CC(C)c1cccc(C(C)C)c1OCOP(=O)([O-])[O-].[Na+].[Na+] [FOSPROPOFOL DISODIUM] |  | 105 mg/kg | 288 |  | 2.8 | 46.4 |  | 112.7 | 100 |  |  | 
4 | CC(C)c1cccc(C(C)C)c1OC(=O)COC(=O)C1CCCCN1.Cl (stereo not given) |  | 20.8 mg/kg | 54.4 |  | 2.6 | 10.6 |  | 19.3 | 20 |  |  | 
5 | CC(C)c1cccc(C(C)C)c1OC(=O)CN1CCOCC1 |  | 36.6 mg/kg | 75 |  | 2.1 | 12 |  | 42.7 | 30 |  |  | 
6 | CC(C)c1cccc(C(C)C)c1OC(=O)COC(=O)CCC(=O)[O-].[Na+] |  | 73.1 mg/kg | 205 | Metabolite_Detected | 2.8 | 25.5 |  | 75.7 | 80 |  |  | 
7 | CC(C)c1cccc(C(C)C)c1OC(=O)OC(C(=O)[O-])C(=O)[O-].[Na+].[Na+] | Stable | inactive |  |  |  |  |  |  |  | Stable |  | 
8 | CC(C)c1cccc(C(C)C)c1OC(=O)COC(=O)CN1CCN(C)CC1.Cl |  | 40.3 mg/kg | 91.6 |  | 2.3 | 2.4 |  | 34.8 | 70 |  |  | 
9 | CC(C)c1cccc(C(C)C)c1OC(=O)COC(=O)CN1CCCC1.Cl |  | 25.2 mg/kg | 92.1 |  | 3.6 | 4 | 83.96 g | 23.4 | 100 |  |  | 
10 | CC(C)c1cccc(C(C)C)c1OC(=O)COC(C(=O)[O-])C(=O)[O-].[Na+].[Na+] |  | inactive |  |  |  |  |  |  |  |  | Stable | 
11 | CC(C)c1cccc(C(C)C)c1OC(=O)COC(=O)[C@H](C)N.Cl |  | 20.5 mg/kg | 51.9 |  | 2.5 | 18.2 |  | 21.2 | 50 |  |  | 
12 | CC(C)c1cccc(C(C)C)c1OC(=O)COC(=O)CC(=O)[O-].[Na+] |  | 75.9 mg/kg | 244 |  | 3.2 | 72.2 |  | 76 | 100 |  |  | 
13 | CNCC(=O)OCC(=O)Oc1c(C(C)C)cccc1C(C)C.Cl |  | 29.6 mg/kg | 60.8 |  | 2 | 8 |  | 30.7 | 60 |  |  | 
14 | CC(C)c1cccc(C(C)C)c1OC(=O)COC(=O)CN.Cl |  | 34.3 mg/kg | 89.2 |  | 2.6 | 9.1 |  | 37.1 | 10 |  |  | 
15 | CC(C)c1cccc(C(C)C)c1OC(=O)OCC(=O)[O-].[Na+] | Stable | inactive |  |  |  |  |  |  |  |  |  | 
16 | CC(C)c1cccc(C(C)C)c1OC(=O)CSCC(=O)[O-].[Na+] |  | 190 mg/kg | 222 |  | 1.2 | 20.2 |  | 203.6 | 0 |  | Stable | 
17 | CC(C)c1cccc(C(C)C)c1OC(=O)COC(=O)C1COCCN1.Cl (stereo not given) |  | 30.4 mg/kg | 69.6 |  | 2.3 | 6.7 |  | 28.1 | 60 |  |  | 
18 | CC(C)c1cccc(C(C)C)c1OC(=O)CNCC(=O)O.Cl |  |  |  |  |  |  |  |  |  |  |  | < 10
19 | CC(C)c1cccc(C(C)C)c1OC(=O)OC(CC(=O)[O-])C(=O)[O-].[Na+].[Na+] (stereo not given) | Stable | inactive |  |  |  |  |  |  |  | Stable |  | 
20 | CC(C)c1cccc(C(C)C)c1OC(=O)COC(=O)CN(C)C.Cl |  | 40.2 mg/kg | 93.8 |  | 2.3 | 4.6 |  | 40.1 | 40 |  |  | 
21 | CC(C)c1cccc(C(C)C)c1OC(=O)COC(=O)CN1CCCCC1.Cl |  | 22.3 mg/kg | 91.4 |  | 4.1 | 3 | 85.86 g | 22 | 100 |  |  | 
22 | CC(C)c1cccc(C(C)C)c1OC(=O)COCC(=O)[O-].[Na+] |  | 65.7 mg/kg |  |  |  | 82.3 |  | 74 | 100 |  |  | < 20
23 | CC(C)c1cccc(C(C)C)c1O [PROPOFOL] |  |  | 52.2 |  | 4.5 | 1 | 1.53 ×10⁻² g | 23.4 | 100 |  |  | 
